Experimental data from ChEMBL document CHEMBL1772951, “Synthesis of some novel benzofuran-2-yl(4,5-dihyro-3,5-substituted diphenylpyrazol-1-yl) methanones and studies on the antiproliferative effects and reversal of multidrug resistance of human MDR1-gene transfected mouse lymphoma cells in vitro” (Eur J Med Chem, 2011).
≈ marks a conversion by molar mass, not a printed value.

Key:
[1] = molecular target: ATP-dependent translocase ABCB1 (Homo sapiens, UniProt P08183); assay: Inhibition of human MDR1 expressed in mouse L5178Y cells assessed as rhodamine 123 accumulation at 20 ug/ml preincubated for 10 mins before rhodamine 123 challenge measured after 20 mins by flow cytometry relative to wild type; assay type: cell-based
Sequence of ATP-dependent translocase ABCB1 (P08183 whole entry): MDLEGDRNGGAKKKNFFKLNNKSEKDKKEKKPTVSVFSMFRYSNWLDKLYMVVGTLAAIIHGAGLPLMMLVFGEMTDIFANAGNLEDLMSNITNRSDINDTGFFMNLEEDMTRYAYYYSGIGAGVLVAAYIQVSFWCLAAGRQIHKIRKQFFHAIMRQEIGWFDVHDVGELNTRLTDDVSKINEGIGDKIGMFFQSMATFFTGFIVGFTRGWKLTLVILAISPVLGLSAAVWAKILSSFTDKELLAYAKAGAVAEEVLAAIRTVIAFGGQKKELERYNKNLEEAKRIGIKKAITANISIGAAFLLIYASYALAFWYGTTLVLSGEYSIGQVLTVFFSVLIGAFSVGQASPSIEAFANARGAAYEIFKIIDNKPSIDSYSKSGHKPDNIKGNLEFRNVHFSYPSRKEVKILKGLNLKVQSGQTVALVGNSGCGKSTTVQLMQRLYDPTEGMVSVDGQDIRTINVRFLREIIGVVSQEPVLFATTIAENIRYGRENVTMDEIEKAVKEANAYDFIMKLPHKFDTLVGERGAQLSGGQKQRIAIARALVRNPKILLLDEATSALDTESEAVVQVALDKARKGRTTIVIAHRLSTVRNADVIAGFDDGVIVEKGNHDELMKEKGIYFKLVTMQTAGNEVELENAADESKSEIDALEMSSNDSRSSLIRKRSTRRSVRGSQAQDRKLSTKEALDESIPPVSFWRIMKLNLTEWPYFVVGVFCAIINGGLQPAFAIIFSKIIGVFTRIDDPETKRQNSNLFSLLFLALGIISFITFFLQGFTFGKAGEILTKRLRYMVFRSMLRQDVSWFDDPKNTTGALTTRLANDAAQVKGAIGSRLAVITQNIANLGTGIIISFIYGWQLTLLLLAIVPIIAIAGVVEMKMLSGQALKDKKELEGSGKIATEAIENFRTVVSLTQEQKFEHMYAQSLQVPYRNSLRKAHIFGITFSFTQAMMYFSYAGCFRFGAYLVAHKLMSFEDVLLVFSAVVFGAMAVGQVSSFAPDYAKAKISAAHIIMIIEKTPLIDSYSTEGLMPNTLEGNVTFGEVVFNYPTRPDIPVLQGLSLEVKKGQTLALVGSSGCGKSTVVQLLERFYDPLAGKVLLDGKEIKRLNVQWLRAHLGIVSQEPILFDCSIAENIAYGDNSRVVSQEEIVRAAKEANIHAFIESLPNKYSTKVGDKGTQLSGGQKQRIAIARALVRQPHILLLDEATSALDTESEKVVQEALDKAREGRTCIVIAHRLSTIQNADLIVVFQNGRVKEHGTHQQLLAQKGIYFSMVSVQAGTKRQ
Procedure, shortened: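 L5178Y cells were transfected with human MDR1 via pHa MDR1/A retrovirus and kept under 60 ng/ml colchicine, alongside parental cells, in McCoy's 5A with 10% horse serum at 37 °C, 5% CO₂. Cells at 2 × 10⁶/ml in serum-free medium got compound for 10 min at room temperature, then rhodamine 123 for 20 min at 37 °C. Cells were washed twice and read by flow cytometry, with verapamil as positive control. FAR = (MDR treated/MDR control)/(parental treated/parental control). One representative experiment, 1 × 10⁴ cells.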

[2] = system: L5178Y MDR1-transfected mouse lymphoma cells (Mus musculus); assay: Antiproliferative activity against mouse MDR1-transfected L5178Y lymphoma cells after 72 hrs by MTT assay; settings: L5178Y MDR1, 72 h

RFU [1] | IC50 [2] | Compound
18.8 | 7.58 µg/mL (≈ 20.7 µM) | O=C(c1cc2ccccc2o1)N1N=C(c2ccccc2)CC1c1ccccc1 (centres undefined)
7.59 | 16.6 µg/mL (≈ 43.6 µM) | Cc1ccc(C2CC(c3ccccc3)=NN2C(=O)c2cc3ccccc3o2)cc1 (centres undefined)
29.9 | 6.89 µg/mL (≈ 16.2 µM) | COc1ccc(C2CC(c3ccccc3)=NN2C(=O)c2cc3ccccc3o2)cc1OC (centres undefined)
20.06 | 9.94 µg/mL (≈ 25.8 µM) | O=C(c1cc2ccccc2o1)N1N=C(c2ccccc2)CC1c1ccc(F)cc1 (centres undefined)
8.34 | 5.13 µg/mL (≈ 12.8 µM) | O=C(c1cc2ccccc2o1)N1N=C(c2ccccc2)CC1c1ccc(Cl)cc1 (centres undefined)
26.77 | 4.57 µg/mL (≈ 11.5 µM) | COc1ccc(C2CC(c3ccccc3)=NN2C(=O)c2cc3ccccc3o2)cc1 (centres undefined)
5.87 | 6.29 µg/mL (≈ 13.6 µM) | COc1ccc(C2CC(c3ccc(Cl)cc3)=NN2C(=O)c2cc3ccccc3o2)cc1OC (centres undefined)
16.22 | > 50 µg/mL | COc1ccc(C2CC(c3ccc(F)cc3)=NN2C(=O)c2cc3ccccc3o2)cc1OC (centres undefined)

Further lines, the compound ahead of its results:

Compound | RFU [1] | IC50 [2]
O=C(c1cc2ccccc2o1)N1N=C(c2ccccc2)CC1c1ccc([N+](=O)[O-])cc1 (centres undefined) | 15.18 | 4.87 µg/mL (≈ 11.8 µM)
O=C(c1cc2ccccc2o1)N1N=C(c2ccccc2)CC1c1ccccc1Cl (centres undefined) | 16.1 | 6.22 µg/mL (≈ 15.5 µM)
O=C(c1cc2ccccc2o1)N1N=C(c2ccc(Cl)cc2)CC1c1ccccc1 (centres undefined) | 6.77 | 13.6 µg/mL (≈ 34 µM)
O=C(c1cc2ccccc2o1)N1N=C(c2ccc(Cl)cc2)CC1c1ccc(Cl)cc1 (centres undefined) | 2.9 | 8.5 µg/mL (≈ 19.5 µM)
COc1ccc(C2CC(c3ccc(Cl)cc3)=NN2C(=O)c2cc3ccccc3o2)cc1 (centres undefined) | 5.85 | 5.74 µg/mL (≈ 13.3 µM)
O=C(c1cc2ccccc2o1)N1N=C(c2ccc(Cl)cc2)CC1c1ccc([N+](=O)[O-])cc1 (centres undefined) | 12.61 | 34.1 µg/mL (≈ 76.5 µM)
O=C(c1cc2ccccc2o1)N1N=C(c2ccc(Cl)cc2)CC1c1ccccc1Cl (centres undefined) | 6.02 | 44.8 µg/mL (≈ 103 µM)
O=C(c1cc2ccccc2o1)N1N=C(c2ccc(F)cc2)CC1c1ccccc1 (centres undefined) | 15.82 | 11.8 µg/mL (≈ 30.6 µM)
O=C(c1cc2ccccc2o1)N1N=C(c2ccc(F)cc2)CC1c1ccc(Cl)cc1 (centres undefined) | 6.96 | > 50 µg/mL
COc1ccc(C2CC(c3ccc(F)cc3)=NN2C(=O)c2cc3ccccc3o2)cc1 (centres undefined) | 8.72 | 23 µg/mL (≈ 55.5 µM)
O=C(c1cc2ccccc2o1)N1N=C(c2ccc(F)cc2)CC1c1ccc([N+](=O)[O-])cc1 (centres undefined) | 12.58 | > 50 µg/mL
O=C(c1cc2ccccc2o1)N1N=C(c2ccc(F)cc2)CC1c1ccccc1Cl (centres undefined) | 16.94 | 45.2 µg/mL (≈ 108 µM)
Cc1ccc(C2CC(c3ccc(F)cc3)=NN2C(=O)c2cc3ccccc3o2)cc1 (centres undefined) | 10.52 | > 50 µg/mL
O=C(c1cc2ccccc2o1)N1N=C(c2ccc(F)cc2)CC1c1ccc(F)cc1 (centres undefined) | 14.56 | > 50 µg/mL
